Experimental data taken from the RNAGym collection of RNA variant scans (doi:10.1126/science.aae0568).
Variants at the floor of the assay were thinned out.

B1: tRNA (parent)
chain: GUUCCGUUGGCGUAAUGGUAACGCGUCUCCCUCCUAAGGAGAAGACUGCGGGUUCGAGUCCCGUACGGAACG

Variants of: B1
Assay: yeast fitness relative to wild type (ratio to wild type); higher = fitter; tRNA-Arg(CCU), competitive growth, 37 C, YPD
Procedure, shortened: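 The tRNA-Arg(CCU) gene variants were made by chemical synthesis with a 3% per-site mutation rate at 69 sites and inserted at the native genomic locus of Saccharomyces cerevisiae. After pooling, the strains were competed in YPD at 37°C for 24 hours in six parallel replicates. Gene amplicons from the start population and each end population were read by 100-nucleotide paired-end sequencing, and Darwinian fitness relative to wild type was taken from genotype frequency changes. Genotypes needed ≥ 100 starting reads, and estimates < 0.5 were set to 0.5.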

Row | Variant | yeast fitness
1 | GUUCCGUUGGCGUAAUGGUAACGCGUCUCCCUCCUAAGGAGAAGACUGCGGCUUCGAGUCCCGUACGGUUCG | ≤ 0.5
2 | GUUCCGUUGGCGUCAUGGUAACGUGUCUCCCUCCCAAGGAGAAGACUGCGGGUUCGAGUCCCGUACGGAACG | ≤ 0.5
3 | GUUCCGUUGGCGUAAUGCUAACGGGUCUCCCUCUUAAGGAGAAGACUGAGGGUUCGAGUCCCGUACGGAACG | ≤ 0.5
4 | GUUCCGUUGACGUAAUGGUAACGCGUCUCCCUCCUAAGGACAAGACUGCGGGUUCGAGUCCCGUACGGAACG | 0.717
5 | GUUCCGUUGGCGUAGUGGUAUCGCGCCUCCCUCCUAAGGAGAAGACUGCGGGUUCGAGUCCCGUACGGAACG | 0.535
6 | GUUCAGUUGGCAUAAUGGUAACGCGUCUCCCUCCUAAGGAGAAGGCUGCGGGUUCGAGUCCCGUACAGAACG | ≤ 0.5
7 | GUUCCGUUGGCGUCAUGGUAACGCGUCUCCCUCCUAAGGAGAAGAAGGCGGGUUCGAGUCCCGUACGGAACG | ≤ 0.5
8 | GUUCCGUUGGCGUAACGGUAACGCGUCUCCCUCCUAAGGAGAAGACUGUGGGUUCGAGUCCCGUACGGAACG | 0.867
9 | GUUCCGUUGGCGUAAUGGUAACGCGUCUCCCUCCUAUGGAGGAGACUGCGGGUUCGAGUCCCGUACGGUACG | ≤ 0.5
10 | GUUCCGUUGGCGUAAUGGUAACGCGUGUCCCUCCUAAGGAGAAGACUGCGGGUUCGAGUCCCGUGGGGAACG | ≤ 0.5
11 | GUUCCGUUGGCGAAAUGGUACCGCGUCUCCCUUCUAAGGAGAAGACUGCGGAUUCGGGUCCCGUACUGAACG | ≤ 0.5
12 | GUUCCGUUGGCGUAAUGGUAACGGGUCGCCCUCCUAAGGAGAAGAGUGCGGGUUCGAGUCCCGUAUGGAACG | ≤ 0.5
13 | GUUCCGUUGGCGUAAUGGUAACGCGUCUCCUUCCUAAGGAGAAGACUGCGGGUUCGAGUCCCGUACGGUACG | 0.999
14 | GUUCCGUUGGCGUAAUGGUAACGCGUCUCCCUCAUAAGGAGAAGACUGUGGGUUCGAGUCCCGUACGGAACG | 0.826
15 | GUUCCGUUGGCGUAAUGGUAACGCGUCUCCCUUCUGAGGAGAAGCCUGCGGGUUCGUGCCCCGUACGGAACG | ≤ 0.5
16 | GUUCCGUUGGCCUAAUGGUAACGCGUCCCCCUCCUAAGGAGAAGACUGUGGGUUCGAGACCCGUACGGAACG | ≤ 0.5
17 | GUUCGGUUGGCGUAAUGGUCACGCGUCUCCGUCCUAUGGAGAAGACUGCGGGUUCGAGUCCCGUACGGAACG | 0.617
18 | GUUUCGUUGGCGUAGCGGUAACGCGUCUCCCUCCUAAGGAGAAGACUGCGGGUUCGAGUCCCGUACGGAACG | 0.728
19 | GUUCCGUUGGCGUAAUGGUAGCGCGUUUCCCUCCUAACGAGAAGACUGCGGGUUCGAGUCCCGUACGCAACG | ≤ 0.5

Row | Variant | yeast fitness
20 | GUUCGGUUGGCGUAAUGGUAACGCGUCUCCCUCCUAAGGAGAAGACUCUGGGUUCGAGUCCCGUACGGAACG | 0.622
21 | GUUCCGUUGGCGUAAUGGUAACGCGUCUCCCUCCUAAGGAGAAGACUACGGGUUCAAGUCCCGUACGGAACG | 1.02
22 | GUUCCGUUGGCGUAAUGGUAACGCGUCUCCCUCUUAAGGAGAAGACAGCGGGUUCGAGUCCCGUAUGGAACG | ≤ 0.5
23 | GUUCCGUUGGCGUAAUGGUAACGCGUCUCCCUCCUAUGGAGAAGACUGCGGGUUCGAGUCCCGUACGGAACG | 0.722
24 | GUUCUGUUGGCGUAAUGGUCACGCGUCUCCCUCCUAAGGAGAAGACUGCGGGUUCGAGUCCCGUAUGGAACG | 0.616
25 | GUUCCGUUGGCGUAAUGGUAACGCGUCUCGUCCCUAAGGAGAAGACUGCGGGUUCGAGUCCCGUACGGAACG | ≤ 0.5
26 | GUUCCGUUGGCGUAAUGGAGACGCGUCUCCCUCCUAAGGAGAAGACUGUGGGUUCGAGCCCGGUACGGAACG | ≤ 0.5
27 | GUUCCGUUGGCGUAAUGGUAACGCGUCUCCCUCCUAAAAAGGAGAGUGCGGGUUCGAGUCCCGUACGGAACG | 0.537
28 | GUUCCGUUGGCGUCAUGGUAACGCGUCUCCCUCCUAAGGAGAAGACUGCGGGUUCGACUCCCGUACGCAACG | ≤ 0.5
29 | GUACCGUUCGCGUAAUGGUAACGCGUCUCCCUCCUAAGGAGAAGACUGCGGGUUCGAGUCCCGUACCGAACG | ≤ 0.5
30 | GUUCCGUUGGCGUAAUGGUAACGCGUCUCCAUCCUAAGGAGAAGACUGCGGGUUCGAGUCGCAUACGGAACG | ≤ 0.5
31 | GAGCCGUUGGCGUAAUGGUAACGCGUCUCCCACCUAAGGAGAAGACUGCGGGUUCGAGUACCGUACGGAACG | ≤ 0.5
32 | GUUCCGUUGGCCUAAUGGUAACGCGUCUCCCUCCUAAGGAGAAGACUGCGGGUUCGAGUCCCGUACAGGACG | 0.534
33 | GUUCCGUUGGCGUAAUGGUAACGCGUCUCCCCCCUAAGGAGAAGACUGCGGGUUCGAGUCCCGUACAGAACG | 0.855
34 | GUUCCGUUGGCGUAAAGGUAACGCGUCUCCCUCCUAAGGACAAGACUGCGGGUUCGAGUCCCGUACGGAACG | 0.668
35 | GUUCCGUUGGCGUAAUGGUAACGCCUCUCCCUCCUAAGGAGAAGACUGCGGGUUCGAGGCCCGUACGGAACG | 0.678
36 | GUUCCGUUGGCGUAAUGGCAACGCGUCUCCCUCCUAAGGAGAUGACUGUGGGUUCGAGUCCUGUACGGAACG | 0.573
37 | GUUCCGUUGGCGUAAUGGUAACGCGUCUCCCUCCUAAGGAGUAGACUGCGGGUUCGAGUCCCGUGCGGAACG | 1.01
38 | GUUUCGUUGGCGUAAUGGUAACGCGUCUCACUCCUAAGGAGAAGAGUGUGGGUUCGAGUCCCGUACGGAACG | 0.57
